Values after ≈ are worked out from the molar mass of the structure shown.
How the values were obtained:
[1] = tested on: 1A9; test: Cytotoxicity against human 1A9 cells; assay type: functional; conditions: read-out: ED50 (the source's name)
Method in brief: (§1)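 Sulforhodamine B growth assay. Lines kept in RPMI-1640 with 25 mM HEPES, 0.25% sodium bicarbonate, 10% FBS and kanamycin. Trypsinized cells seeded at 1500–7500 per well, with compound added from DMSO-diluted stock. After 3 days, attached cells fixed with cold 50% TCA, stained with 0.4% SRB, dye solubilized, absorbance read at 562 nm. ED50 is 50% growth reduction, averaged over at least three independent determinations.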

[2] = tested on: KB; test: Cytotoxicity against human KB cells; assay type: functional; conditions: read-out: ED50 (the source's name); method in brief: as §1
[3] = tested on: KB; test: Cytotoxicity against human vincristine-resistant KB cells; assay type: functional; conditions: read-out: ED50 (the source's name); method in brief: as §1
[4] = tested on: A-431; test: Cytotoxicity against human A431 cells; assay type: functional; conditions: read-out: ED50 (the source's name); method in brief: as §1
[5] = tested on: A549; test: Cytotoxicity against human A549 cells; assay type: functional; conditions: read-out: ED50 (the source's name); method in brief: as §1
[6] = tested on: HCT-8; test: Cytotoxicity against human HCT8 cells; assay type: functional; conditions: read-out: ED50 (the source's name); method in brief: as §1
[7] = tested on: HUVEC; test: Antiangiogenesis activity against HUVEC; assay type: functional; conditions: Homo sapiens, read-out: ED50 (the source's name)
Method in brief: (§2)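 HUVEC seeded at 1.5×10^3 per well in EGM-2; after 24 h (day zero) compound added in EGM-2 at 2× the desired concentration. Day-zero plate stained with crystal violet. Remaining plates kept 72 h at 37 °C, then stained with 0.5% crystal violet in 20% MeOH. Dye eluted with 1:1 EtOH:0.1 M sodium citrate and read at 540 nm. Run per the NCI Angiogenesis Resource Center protocol.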

[8] = tested on: PC-3; test: Cytotoxicity against human PC3 cells; assay type: functional; conditions: read-out: ED50 (the source's name); method in brief: as §1
[9] = tested on: HUVEC; test: Cytotoxicity against HUVEC; assay type: functional; conditions: Homo sapiens, read-out: ED50 (the source's name); method in brief: as §2
[10] = Selectivity ratio of ED50 for KB cells to ED50 for KB-VIN cells; assay type: functional, Homo sapiens

Compound: COC1=C(C)C(=O)/C(=C(O)/C=C/c2ccc(OC)cc2)C(=O)C1(C)C
- EC50 [1]: 2.8 µg/mL (≈ 8.18 µM)
- EC50 [2]: 3.6 µg/mL (≈ 10.5 µM)
- EC50 [3]: 2.9 µg/mL (≈ 8.47 µM)
- EC50 [4]: 9.2 µg/mL (≈ 26.9 µM)
- EC50 [5]: 3 µg/mL (≈ 8.76 µM)
- EC50 [6]: 5.6 µg/mL (≈ 16.4 µM)
- EC50 [7]: < 4 µg/mL
- EC50 [8]: 18.2 µg/mL (≈ 53.2 µM)
- EC50 [9]: 2.5 µg/mL (≈ 7.3 µM)

Compound: COC1=C(C)C(=O)/C(=C(O)/C=C/c2cccs2)C(=O)C1(C)C
- EC50 [1]: 4 µg/mL (≈ 12.6 µM)
- EC50 [2]: 5.5 µg/mL (≈ 17.3 µM)
- EC50 [3]: 3.4 µg/mL (≈ 10.7 µM)
- EC50 [4]: 10.8 µg/mL (≈ 33.9 µM)
- EC50 [5]: 4.5 µg/mL (≈ 14.1 µM)
- EC50 [6]: 8.6 µg/mL (≈ 27 µM)
- EC50 [7]: < 4 µg/mL
- EC50 [8]: 18.2 µg/mL (≈ 57.2 µM)
- EC50 [9]: 2.5 µg/mL (≈ 7.85 µM)

Compound: COC1=C(C)C(=O)/C(=C(O)/C=C/c2ccco2)C(=O)C1(C)C
- EC50 [1]: 7.9 µg/mL (≈ 26.1 µM)
- EC50 [2]: 9.9 µg/mL (≈ 32.7 µM)
- EC50 [3]: 8.8 µg/mL (≈ 29.1 µM)
- EC50 [4]: 14.7 µg/mL (≈ 48.6 µM)
- EC50 [5]: 10 µg/mL (≈ 33.1 µM)
- EC50 [6]: 17.5 µg/mL (≈ 57.9 µM)
- EC50 [7]: < 4 µg/mL
- EC50 [8]: 20.6 µg/mL (≈ 68.1 µM)
- EC50 [9]: 2.4 µg/mL (≈ 7.94 µM)

Compound: CC1=C(O)C(C)(C)C(=O)C(C(=O)/C=C/c2ccccc2)=C1O
- EC50 [1]: 8 µg/mL (≈ 26.8 µM)
- EC50 [2]: 10.5 µg/mL (≈ 35.2 µM)
- EC50 [3]: 6.5 µg/mL (≈ 21.8 µM)
- EC50 [4]: 14 µg/mL (≈ 46.9 µM)
- EC50 [5]: 9 µg/mL (≈ 30.2 µM)
- EC50 [6]: 15.8 µg/mL (≈ 53 µM)
- EC50 [7]: < 4 µg/mL
- EC50 [8]: 17.8 µg/mL (≈ 59.7 µM)
- EC50 [9]: 2.1 µg/mL (≈ 7.04 µM)

Compound: COC1=C(C)C(=O)/C(=C(O)/C=C/c2ccccc2OC)C(=O)C1(C)C
- EC50 [1]: 2.5 µg/mL (≈ 7.3 µM)
- EC50 [2]: 3.3 µg/mL (≈ 9.64 µM)
- EC50 [3]: 2.8 µg/mL (≈ 8.18 µM)
- EC50 [4]: 6.6 µg/mL (≈ 19.3 µM)
- EC50 [5]: 2.4 µg/mL (≈ 7.01 µM)
- EC50 [6]: 4.1 µg/mL (≈ 12 µM)
- EC50 [7]: < 4 µg/mL
- EC50 [8]: 15.6 µg/mL (≈ 45.6 µM)
- EC50 [9]: 1.7 µg/mL (≈ 4.97 µM)

Compound: CCC1=C(OC)C(C)(C)C(=O)C(C(=O)/C=C/c2ccccc2)=C1O
- EC50 [1]: 3.8 µg/mL (≈ 11.6 µM)
- EC50 [2]: 4.3 µg/mL (≈ 13.2 µM)
- Ratio ED50 [10]: 14.3
- EC50 [3]: 0.3 µg/mL (≈ 0.919 µM)
- EC50 [4]: 13.8 µg/mL (≈ 42.3 µM)
- EC50 [5]: 5.5 µg/mL (≈ 16.9 µM)
- EC50 [6]: 9.4 µg/mL (≈ 28.8 µM)
- EC50 [8]: 18.9 µg/mL (≈ 57.9 µM)

Compound: COC1=C(C)C(=O)/C(=C(O)/C=C/c2c(C)cc(C)cc2C)C(=O)C1(C)C
- EC50 [1]: 6.2 µg/mL (≈ 17.5 µM)
- EC50 [2]: > 20 µg/mL
- Ratio ED50 [10]: >5
- EC50 [3]: 1.84 µg/mL (≈ 5.19 µM)
- EC50 [4]: 20 µg/mL (≈ 56.4 µM)
- EC50 [5]: 8 µg/mL (≈ 22.6 µM)
- EC50 [6]: 8.4 µg/mL (≈ 23.7 µM)
- EC50 [8]: > 20 µg/mL

Compound: COC1=C(C)C(=O)/C(=C(O)/C=C/c2c(C)cccc2C)C(=O)C1(C)C
- EC50 [2]: 7.1 µg/mL (≈ 20.9 µM)
- EC50 [3]: 2.1 µg/mL (≈ 6.17 µM)
- EC50 [4]: 10.1 µg/mL (≈ 29.7 µM)
- EC50 [5]: 8.3 µg/mL (≈ 24.4 µM)
- EC50 [6]: 7.8 µg/mL (≈ 22.9 µM)
- EC50 [7]: < 4 µg/mL
- EC50 [8]: 17.1 µg/mL (≈ 50.2 µM)
- EC50 [9]: 3 µg/mL (≈ 8.81 µM)

Compound: CC1(C)C(=O)C(C(=O)/C=C/c2ccccc2)=C(O)C(C)(C)C1=O
- EC50 [1]: 4.6 µg/mL (≈ 14.7 µM)
- EC50 [2]: 7.3 µg/mL (≈ 23.4 µM)
- EC50 [3]: 3.8 µg/mL (≈ 12.2 µM)
- EC50 [4]: 10.5 µg/mL (≈ 33.6 µM)
- EC50 [5]: > 5 µg/mL
- EC50 [6]: 5 µg/mL (≈ 16 µM)
- EC50 [7]: < 4 µg/mL
- EC50 [8]: 11.1 µg/mL (≈ 35.5 µM)
- EC50 [9]: 2 µg/mL (≈ 6.4 µM)

Compound: C=Cc1ccccc1/C=C/C(O)=C1/C(=O)C(C)=C(OC)C(C)(C)C1=O
- EC50 [2]: 1.9 µg/mL (≈ 5.61 µM)
- EC50 [3]: 1.1 µg/mL (≈ 3.25 µM)
- EC50 [4]: 2.6 µg/mL (≈ 7.68 µM)
- EC50 [5]: 2.2 µg/mL (≈ 6.5 µM)
- EC50 [6]: 2.1 µg/mL (≈ 6.21 µM)
- EC50 [7]: 1.1 µg/mL (≈ 3.25 µM)
- EC50 [8]: 4.6 µg/mL (≈ 13.6 µM)
- EC50 [9]: 1.1 µg/mL (≈ 3.25 µM)

Compound: CCc1ccc(/C=C/C(O)=C2/C(=O)C(C)=C(OC)C(C)(C)C2=O)cc1
- EC50 [1]: 5.3 µg/mL (≈ 15.6 µM)
- EC50 [2]: 6.9 µg/mL (≈ 20.3 µM)
- EC50 [3]: 1.9 µg/mL (≈ 5.58 µM)
- EC50 [4]: 12 µg/mL (≈ 35.3 µM)
- EC50 [5]: 6.1 µg/mL (≈ 17.9 µM)
- EC50 [6]: 10.5 µg/mL (≈ 30.8 µM)
- EC50 [8]: 15.1 µg/mL (≈ 44.4 µM)

Compound: CCCC1=C(OC)C(CCC)(CCC)C(=O)/C(=C(O)\C=C\c2ccc(Br)cc2)C1=O
- EC50 [1]: 0.9 µg/mL (≈ 1.89 µM)
- EC50 [2]: 0.9 µg/mL (≈ 1.89 µM)
- EC50 [3]: 0.9 µg/mL (≈ 1.89 µM)
- EC50 [4]: 1.2 µg/mL (≈ 2.52 µM)
- EC50 [5]: 1 µg/mL (≈ 2.1 µM)
- EC50 [6]: 1.3 µg/mL (≈ 2.73 µM)
- EC50 [8]: 2.3 µg/mL (≈ 4.84 µM)

Compound: COC1=C(C)C(=O)/C(=C(O)/C=C/c2ccc(Br)cc2)C(=O)C1(C)C
- EC50 [1]: 1.1 µg/mL (≈ 2.81 µM)
- EC50 [2]: 1.7 µg/mL (≈ 4.34 µM)
- EC50 [3]: 1.9 µg/mL (≈ 4.86 µM)
- EC50 [4]: 9 µg/mL (≈ 23 µM)
- EC50 [5]: 1.4 µg/mL (≈ 3.58 µM)
- EC50 [6]: 7.4 µg/mL (≈ 18.9 µM)
- EC50 [7]: < 4 µg/mL
- EC50 [8]: 17.7 µg/mL (≈ 45.2 µM)
- EC50 [9]: 3.6 µg/mL (≈ 9.2 µM)
